Measured values: ChEMBL document CHEMBL3425429
The source made the active and inactive calls. The calls are words filed in the database; no cut-off is given here.

Legend:
Bcr/Abl fusion protein = Bcr/Abl fusion protein (Homo sapiens, UniProt P00519); test: Inhibition of human BCR/ABL; type: protein assay
In short: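 Recombinant human BCR-ABL kinase, tested as part of a selected kinase panel through a commercial kinase-profiling service. IC50 is the mean of two independent experiments.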

MDA-MB-435 = test: Cytotoxicity against human MDA-MB-435 cells assessed as cell viability after 72 hrs by MTT assay; type: functional, cell-based; conditions: MDA-MB-435, 72 h
MDA-MB-231 [1] = test: Inhibition of ERK phosphorylation in human MDA-MB-231 cells at 0.001 to 1 uM after 20 hrs by Western blot analysis; type: cell-based
In short: (§1)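 MDA-MB-231 cells exposed to a concentration series for 20 h at 37 °C, then washed in ice-cold saline and lysed in RIPA buffer with protease cocktail. Lysates were cleared at 12 000 rpm for 10 min at 4 °C and protein measured by Bradford. Equal protein was run on SDS-PAGE, transferred to PVDF and immunoblotted for phospho-proteins.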

[2] = molecular target: Mitogen-activated protein kinase 1 (Homo sapiens, UniProt P28482); test: Inhibition of human MAPK1
Sequence of Mitogen-activated protein kinase 1 (P28482 whole entry): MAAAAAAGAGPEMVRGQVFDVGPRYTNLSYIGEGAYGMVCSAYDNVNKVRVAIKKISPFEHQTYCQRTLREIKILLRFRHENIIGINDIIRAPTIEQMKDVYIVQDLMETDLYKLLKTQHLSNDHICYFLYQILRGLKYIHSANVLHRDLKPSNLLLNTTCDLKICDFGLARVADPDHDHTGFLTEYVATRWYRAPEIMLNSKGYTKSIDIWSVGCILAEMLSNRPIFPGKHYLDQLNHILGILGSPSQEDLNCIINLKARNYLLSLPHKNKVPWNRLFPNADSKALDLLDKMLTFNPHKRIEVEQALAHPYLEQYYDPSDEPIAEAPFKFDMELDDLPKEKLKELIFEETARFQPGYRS
In short: (§2)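 Recombinant human protein kinases screened through the Eurofins KinaseProfiler service. IC50 values are means of two independent experiments.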

[3] = molecular target: Proto-oncogene tyrosine-protein kinase Src (Homo sapiens, UniProt P12931)
Sequence of Proto-oncogene tyrosine-protein kinase Src (P12931 2-536 limits assumed): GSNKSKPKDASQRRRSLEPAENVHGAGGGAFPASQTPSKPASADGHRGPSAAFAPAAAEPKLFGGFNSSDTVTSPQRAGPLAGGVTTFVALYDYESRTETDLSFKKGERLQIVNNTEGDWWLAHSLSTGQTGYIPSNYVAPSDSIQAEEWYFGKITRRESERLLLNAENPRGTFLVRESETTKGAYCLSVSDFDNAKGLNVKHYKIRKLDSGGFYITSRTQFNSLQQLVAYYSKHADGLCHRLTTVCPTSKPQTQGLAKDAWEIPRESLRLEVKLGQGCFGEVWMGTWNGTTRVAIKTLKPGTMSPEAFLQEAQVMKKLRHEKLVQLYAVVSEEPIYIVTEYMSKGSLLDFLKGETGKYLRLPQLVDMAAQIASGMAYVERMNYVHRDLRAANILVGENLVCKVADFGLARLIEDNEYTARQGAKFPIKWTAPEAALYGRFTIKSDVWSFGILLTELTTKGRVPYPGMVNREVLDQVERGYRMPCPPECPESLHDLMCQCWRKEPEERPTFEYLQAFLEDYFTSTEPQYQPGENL

MDA-MB-231 [4] = test: Induction of apoptosis in human MDA-MB-231 cells assessed as late apoptotic cells at 0.3 uM after 48 hrs by annexin V-FITC/propidium iodide staining-based flow cytometric analysis (reference value: 4.25%); type: functional
MCF7 = test: Cytotoxicity against human MCF7 cells assessed as cell viability after 72 hrs by MTT assay; type: functional, cell-based; conditions: MCF7, 72 h
MDA-MB-231 [5] = test: Antiproliferative activity against human MDA-MB-231 cells assessed as inhibition of colony formation at >0.01 uM after 12 days by crystal violet staining-based assay; type: functional, cell-based
In short: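 MDA-MB-231 cells plated at 5000 per well and treated the next day with vehicle or compound, medium refreshed every 4 days; after 12 days, colonies fixed in methanol, crystal violet stained and photographed.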

MDA-MB-231 [6] = test: Cell cycle arrest in human MDA-MB-231 cells assessed as accumulation at G0/G1 phase at 0.1 to 0.3 uM after 24 to 48 hrs by flow cytometric analysis; type: functional, cell-based
MDA-MB-231 [7] = test: Induction of apoptosis in human MDA-MB-231 cells assessed as late apoptotic cells at 0.03 uM after 48 hrs by annexin V-FITC/propidium iodide staining-based flow cytometric analysis (reference value: 4.25%); type: functional
MDA-MB-231 [8] = test: Antiinvasive activity against human MDA-MB-231 cells at 0.1 uM after 24 hrs by transwell assay; type: functional, cell-based
Mus musculus = test: In vivo inhibition of ERK phosphorylation in tumor of SCID mouse xenografted with human MDA-MB-231 cells at 30 mg/kg/day, po administered for 18 days measured post last dose by immunohistochemical analysis relative to vehicle-treated control; type: functional, organism-based
In short: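 SCID mice carrying subcutaneous MDA-MB-231 xenografts received oral dosing once daily for 18 days (vehicle 25% PEG400 plus 5% DMSO in sterile water); at the end, tumors formalin-fixed and paraffin-embedded, 4–8 μm sections immunostained (Ki67, phospho-proteins) or TUNEL/AP-Red labelled, and compared with control.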

MDA-MB-231 [9] = test: Induction of apoptosis in human MDA-MB-231 cells assessed as late apoptotic cells at 0.03 uM after 24 hrs by annexin V-FITC/propidium iodide staining-based flow cytometric analysis (reference value: 2.67%); type: functional
Aurora kinase A = Aurora kinase A (Homo sapiens, UniProt O14965); test: Inhibition of human Aurora-A; in short: as §2
MDA-MB-231 [10] = test: Effect on AKT phosphorylation in human MDA-MB-231 cells at 0.001 to 1 uM after 20 hrs by Western blot analysis; type: cell-based
In short: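 MDA-MB-231 cells exposed to a concentration series for 20 h at 37 °C, lysed in RIPA with protease inhibitor cocktail, cleared by centrifugation, protein quantified by Bradford, resolved by SDS-PAGE, transferred to PVDF and immunoblotted.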

[11] = molecular target: RAC-beta serine/threonine-protein kinase (Homo sapiens, UniProt P31751); test: Inhibition of human PKBbeta; in short: as §2
MDA-MB-231 [12] = test: Induction of apoptosis in human MDA-MB-231 cells assessed as viable cells at 0.3 uM after 24 hrs by annexin V-FITC/propidium iodide staining-based flow cytometric analysis (reference value: 95.5%); type: functional; conditions: MDA-MB-231, 24 h, read-out: Activity
[13] = molecular target: Serine/threonine-protein kinase mTOR (Homo sapiens, UniProt P42345); test: Inhibition of human mTOR; in short: as §2
[14] = Terminal half life in Sprague-Dawley rat at 10 mg/kg, po by LC/MS analysis; type: ADME, organism-based; set-up: dose 10 mg/kg, route oral; conditions: in vivo, read-out: beta t1/2 (converted)
In short: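 Male Sprague-Dawley rats fitted with jugular vein catheters and fasted overnight, then given a single 10 mg/kg oral gavage dose; n=5. Serial blood samples were spun at once to plasma and analysed by LC-MS/MS. Noncompartmental parameters were fitted.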

[15] = molecular target: Protein kinase C alpha type (Homo sapiens, UniProt P17252); test: Inhibition of human PKCalpha; in short: as §2
MDA-MB-231 [16] = test: Induction of apoptosis in human MDA-MB-231 cells after 24 to 48 hrs by annexin V-FITC/propidium iodide staining-based flow cytometric analysis; type: functional, cell-based
MDA-MB-231 [17] = test: Induction of apoptosis in human MDA-MB-231 cells assessed as viable cells at 0.03 uM after 24 hrs by annexin V-FITC/propidium iodide staining-based flow cytometric analysis (reference value: 95.5%); type: functional; conditions: MDA-MB-231, 24 h, read-out: Activity
[18] = molecular target: Cyclin-dependent kinase 7 (Homo sapiens, UniProt P50613); test: Inhibition of human CDK7; in short: as §2
[19] = molecular target: Serine/threonine-protein kinase pim-1 (Homo sapiens, UniProt P11309); test: Inhibition of human Pim1; in short: as §2
Sequence of Serine/threonine-protein kinase pim-1 (P11309 whole entry): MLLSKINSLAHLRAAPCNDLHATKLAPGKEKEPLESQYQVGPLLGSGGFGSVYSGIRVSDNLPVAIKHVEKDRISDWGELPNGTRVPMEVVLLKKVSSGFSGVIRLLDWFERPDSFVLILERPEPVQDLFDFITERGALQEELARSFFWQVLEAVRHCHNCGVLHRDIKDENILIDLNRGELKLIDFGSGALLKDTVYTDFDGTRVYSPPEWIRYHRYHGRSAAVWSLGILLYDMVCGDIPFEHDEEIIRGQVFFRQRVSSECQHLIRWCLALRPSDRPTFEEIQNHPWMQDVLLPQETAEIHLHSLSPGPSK

MDA-MB-231 [20] = test: Antitumor activity against human MDA-MB-231 cells xenografted in SCID mouse assessed as tumor growth inhibition at 7.5 to 15 mg/kg/day, po qd administered for 18 days measured every 3 days during compound dosing; type: functional, organism-based
In short: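 SCID mice (5–6 weeks) were injected subcutaneously with 100 μL of exponential-phase MDA-MB-231 cells (5 × 10^7 per mL). They were randomized at 150–200 mm3 tumor volume (6 per group) and dosed orally once daily for 18 days in sterile water with 25% PEG400 plus 5% DMSO, with a vehicle group. Tumor volume (ab2/2) was measured every 3 days.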

MDA-MB-231 [21] = test: Inhibition of MEK phosphorylation in human MDA-MB-231 cells at 0.001 to 1 uM after 20 hrs by Western blot analysis; type: cell-based; in short: as §1
[22] = Cmax in Sprague-Dawley rat at 10 mg/kg, po by LC/MS analysis; type: ADME, organism-based; set-up: dose 10 mg/kg, route oral; conditions: in vivo
In short: (§3)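 Single oral gavage dose in male Sprague-Dawley rats fasted overnight; serial blood drawn via surgically placed jugular vein catheters at set times, plasma separated at once and measured by HPLC-MS/MS; noncompartmental parameters fitted; n=5.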

[23] = molecular target: Serine/threonine-protein kinase TBK1 (Homo sapiens, UniProt Q9UHD2); test: Inhibition of human TBK1; in short: as §2
Sequence of Serine/threonine-protein kinase TBK1 (Q9UHD2 whole entry): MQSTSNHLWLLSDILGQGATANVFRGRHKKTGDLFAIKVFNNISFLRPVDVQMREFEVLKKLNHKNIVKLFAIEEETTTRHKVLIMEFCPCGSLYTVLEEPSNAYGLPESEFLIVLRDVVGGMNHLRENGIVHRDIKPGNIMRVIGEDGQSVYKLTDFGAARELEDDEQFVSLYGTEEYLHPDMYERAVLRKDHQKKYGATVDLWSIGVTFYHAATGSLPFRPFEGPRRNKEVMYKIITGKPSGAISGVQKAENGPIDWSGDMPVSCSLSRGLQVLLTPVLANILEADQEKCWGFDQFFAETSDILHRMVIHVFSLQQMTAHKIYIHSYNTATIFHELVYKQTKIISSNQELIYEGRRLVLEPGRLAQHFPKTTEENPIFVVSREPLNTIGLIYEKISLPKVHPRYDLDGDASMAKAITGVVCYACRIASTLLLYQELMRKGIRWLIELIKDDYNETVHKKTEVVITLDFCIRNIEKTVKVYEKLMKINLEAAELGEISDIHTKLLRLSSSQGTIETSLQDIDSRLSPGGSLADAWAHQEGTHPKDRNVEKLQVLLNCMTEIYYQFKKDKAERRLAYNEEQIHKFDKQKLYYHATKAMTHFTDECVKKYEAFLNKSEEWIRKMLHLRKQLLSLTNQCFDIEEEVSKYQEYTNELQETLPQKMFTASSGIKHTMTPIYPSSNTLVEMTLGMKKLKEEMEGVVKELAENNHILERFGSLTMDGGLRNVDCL

Rattus norvegicus = test: AUC (0 to infinity) in Sprague-Dawley rat at 10 mg/kg, po by LC/MS analysis; type: ADME, organism-based, Plasma; set-up: time infinity, dose 10 mg/kg, route oral; conditions: in vivo; in short: as §3

Sequence of Bcr/Abl fusion protein (P00519 whole entry, the tested form may be a part): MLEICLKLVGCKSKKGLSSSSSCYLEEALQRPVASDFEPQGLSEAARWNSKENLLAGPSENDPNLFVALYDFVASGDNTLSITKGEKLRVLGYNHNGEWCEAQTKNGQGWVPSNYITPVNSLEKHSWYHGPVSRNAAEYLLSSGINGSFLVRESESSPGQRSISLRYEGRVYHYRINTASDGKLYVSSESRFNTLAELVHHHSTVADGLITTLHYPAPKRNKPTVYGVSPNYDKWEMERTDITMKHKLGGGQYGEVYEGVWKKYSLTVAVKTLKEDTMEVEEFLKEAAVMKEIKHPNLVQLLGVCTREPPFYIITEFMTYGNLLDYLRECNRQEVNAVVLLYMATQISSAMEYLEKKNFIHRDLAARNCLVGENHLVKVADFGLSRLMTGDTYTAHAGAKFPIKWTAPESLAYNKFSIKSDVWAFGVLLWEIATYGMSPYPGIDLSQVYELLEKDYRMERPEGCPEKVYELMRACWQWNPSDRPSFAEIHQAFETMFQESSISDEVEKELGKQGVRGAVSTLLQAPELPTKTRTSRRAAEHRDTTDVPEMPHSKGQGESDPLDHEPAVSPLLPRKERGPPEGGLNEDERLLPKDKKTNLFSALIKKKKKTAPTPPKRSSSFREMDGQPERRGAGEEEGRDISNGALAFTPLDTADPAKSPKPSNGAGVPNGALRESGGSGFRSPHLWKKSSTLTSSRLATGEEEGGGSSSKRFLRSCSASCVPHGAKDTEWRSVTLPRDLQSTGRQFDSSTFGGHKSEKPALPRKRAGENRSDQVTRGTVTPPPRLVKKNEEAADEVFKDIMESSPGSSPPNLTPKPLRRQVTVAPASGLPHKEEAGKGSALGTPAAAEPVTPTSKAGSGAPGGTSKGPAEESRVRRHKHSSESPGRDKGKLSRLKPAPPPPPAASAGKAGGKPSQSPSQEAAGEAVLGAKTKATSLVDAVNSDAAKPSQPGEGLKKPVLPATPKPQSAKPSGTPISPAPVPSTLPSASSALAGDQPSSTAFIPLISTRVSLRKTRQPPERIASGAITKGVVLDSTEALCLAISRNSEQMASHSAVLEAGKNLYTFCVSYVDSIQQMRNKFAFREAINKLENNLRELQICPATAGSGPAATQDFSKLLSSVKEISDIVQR
Sequence of Bcr/Abl fusion protein (P11274 whole entry, further chain, the tested form may be a part): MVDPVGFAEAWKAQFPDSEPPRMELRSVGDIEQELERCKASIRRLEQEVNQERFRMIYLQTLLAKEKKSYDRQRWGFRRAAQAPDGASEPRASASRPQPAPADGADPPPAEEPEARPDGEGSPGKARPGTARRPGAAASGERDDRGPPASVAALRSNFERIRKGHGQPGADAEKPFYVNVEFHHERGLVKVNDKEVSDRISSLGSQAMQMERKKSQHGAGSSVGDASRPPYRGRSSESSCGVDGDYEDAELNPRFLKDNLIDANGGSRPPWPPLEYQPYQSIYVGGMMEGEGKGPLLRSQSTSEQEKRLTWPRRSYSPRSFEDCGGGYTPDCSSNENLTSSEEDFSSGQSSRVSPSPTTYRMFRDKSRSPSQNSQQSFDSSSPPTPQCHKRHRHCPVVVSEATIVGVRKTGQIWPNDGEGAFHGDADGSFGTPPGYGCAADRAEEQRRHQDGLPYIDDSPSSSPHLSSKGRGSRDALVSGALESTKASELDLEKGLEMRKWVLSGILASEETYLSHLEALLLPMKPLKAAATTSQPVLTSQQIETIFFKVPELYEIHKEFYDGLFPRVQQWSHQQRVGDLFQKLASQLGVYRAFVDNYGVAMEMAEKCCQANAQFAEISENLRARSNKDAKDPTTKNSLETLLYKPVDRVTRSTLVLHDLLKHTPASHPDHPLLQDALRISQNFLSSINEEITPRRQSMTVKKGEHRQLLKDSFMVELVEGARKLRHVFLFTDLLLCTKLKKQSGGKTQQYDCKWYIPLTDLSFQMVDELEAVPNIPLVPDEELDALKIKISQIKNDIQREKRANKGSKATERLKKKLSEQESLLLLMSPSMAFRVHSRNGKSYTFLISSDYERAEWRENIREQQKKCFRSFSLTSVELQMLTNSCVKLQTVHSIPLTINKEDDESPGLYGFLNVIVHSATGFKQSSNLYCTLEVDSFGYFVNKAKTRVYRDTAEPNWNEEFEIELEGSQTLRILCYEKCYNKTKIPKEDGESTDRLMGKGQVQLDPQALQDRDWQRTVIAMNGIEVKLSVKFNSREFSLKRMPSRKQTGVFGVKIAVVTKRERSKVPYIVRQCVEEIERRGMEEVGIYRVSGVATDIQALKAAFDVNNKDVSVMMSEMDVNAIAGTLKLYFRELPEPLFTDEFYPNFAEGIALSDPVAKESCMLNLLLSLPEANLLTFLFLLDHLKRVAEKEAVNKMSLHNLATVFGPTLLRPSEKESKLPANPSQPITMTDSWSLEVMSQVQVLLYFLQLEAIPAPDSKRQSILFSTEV

SMILES: CCn1nc(C#Cc2cc(C(=O)Nc3ccc(CN4CCN(C)CC4)c(C(F)(F)F)c3)ccc2C)c2c(N)ncnc21
- IC50 (Bcr/Abl fusion protein): 0.001 µM
- IC50 (MDA-MB-435): 0.005 µM
- inhibition (MDA-MB-231 [1]): Active
- IC50 [2]: > 10 µM
- IC50 [3]: 0.0009 µM
- Activity (MDA-MB-231 [4]): 10.3%
- IC50 (MCF7): 7.25 µM
- inhibition (MDA-MB-231 [5]): Active
- Activity (MDA-MB-231 [6]): Active
- Activity (MDA-MB-231 [7]): 4.85%
- Activity (MDA-MB-231 [8]): Active
- inhibition (Mus musculus): Active
- Activity (MDA-MB-231 [9]): 3.92%
- IC50 (Aurora kinase A): > 10 µM
- Activity (MDA-MB-231 [10]): inactive
- IC50 [11]: > 10 µM
- viability at 0.3 µM (MDA-MB-231 [12]): 76.7%
- IC50 [13]: > 10 µM
- half-life [14]: 12.8 h
- IC50 [15]: > 10 µM
- Activity (MDA-MB-231 [16]): Dose-dependent effect
- viability at 0.03 µM (MDA-MB-231 [17]): 92.9%
- IC50 [18]: > 10 µM
- IC50 [19]: > 10 µM
- TGI (MDA-MB-231 [20]): Active
- inhibition (MDA-MB-231 [21]): Active
- Cmax [22]: 215 ng/mL
- IC50 [23]: > 10 µM
- AUC (Rattus norvegicus): 4772.5 µg/L/h
